Experimental data from ChEMBL document CHEMBL1157585, “Synthesis and characterization of novel 1,2,4-triazine derivatives with antiproliferative activity” (Bioorg Med Chem, 2010).
Converted amounts (≈) assume the structure as drawn.

How the values were obtained:
K562 = assay: Antiproliferative activity against human K562 cells after 72 hrs by resazurin dye reduction assay; format: functional; conditions: K562, 72 h
In short: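 K-562 cells grown at 37 °C in RPMI 1640 with ultraglutamine, gentamicin and 10% heat-inactivated FBS. About 10,000 cells seeded per well in 0.1 mL medium. Compounds were dissolved in DMSO, diluted in DMEM and incubated with cells for 72 h at 37 °C, humidified, 5% CO2. Viable cells were read by CellTiter-Blue resazurin fluorescence. GI50 was taken where the dose-response curve crosses 50% of untreated control, with 4 parallels per concentration.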

HeLa = assay: Cytotoxicity against human HeLa cells after 72 hrs by methylene blue staining; format: functional
In short: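 HeLa cells were cultured at 37 °C in RPMI 1640 with ultraglutamine, gentamicin and 10% heat-inactivated FBS, then pre-incubated 48 h without compound. Compound dilutions went onto the subconfluent monolayers, followed by 72 h at 37 °C, humidified, 5% CO2. Cells were fixed with glutaraldehyde, stained 15 min with 0.05% methylene blue and eluted with 0.33 N HCl, with OD read at 660 nm. CC50 was taken at 50% of untreated control, with 4 parallels per concentration.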

[1] = Antiproliferative activity against HUVEC after 72 hrs by resazurin dye reduction assay; format: cell-based; conditions: human, HUVEC cells
[2] = Octanol-water partition coefficient, log P by RP-HPLC method; format: physicochemical
Albumin = Albumin (Homo sapiens, UniProt P02768); assay: Binding affinity to HSA after 30 mins assessed as quenching of intrinsic HSA fluorescence emission by spectrofluorimetric assay; format: ADME
In short: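 Intrinsic tryptophan fluorescence of HSA at 2 µM final in PBS pH 7.4. Compound stocks were made in DMSO and titrated at increasing concentrations, with 30 min incubation at ambient temperature. Kd came from a quadratic binding equation fitted by nonlinear least squares (Marquardt).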

Chain of Albumin (P02768 whole entry): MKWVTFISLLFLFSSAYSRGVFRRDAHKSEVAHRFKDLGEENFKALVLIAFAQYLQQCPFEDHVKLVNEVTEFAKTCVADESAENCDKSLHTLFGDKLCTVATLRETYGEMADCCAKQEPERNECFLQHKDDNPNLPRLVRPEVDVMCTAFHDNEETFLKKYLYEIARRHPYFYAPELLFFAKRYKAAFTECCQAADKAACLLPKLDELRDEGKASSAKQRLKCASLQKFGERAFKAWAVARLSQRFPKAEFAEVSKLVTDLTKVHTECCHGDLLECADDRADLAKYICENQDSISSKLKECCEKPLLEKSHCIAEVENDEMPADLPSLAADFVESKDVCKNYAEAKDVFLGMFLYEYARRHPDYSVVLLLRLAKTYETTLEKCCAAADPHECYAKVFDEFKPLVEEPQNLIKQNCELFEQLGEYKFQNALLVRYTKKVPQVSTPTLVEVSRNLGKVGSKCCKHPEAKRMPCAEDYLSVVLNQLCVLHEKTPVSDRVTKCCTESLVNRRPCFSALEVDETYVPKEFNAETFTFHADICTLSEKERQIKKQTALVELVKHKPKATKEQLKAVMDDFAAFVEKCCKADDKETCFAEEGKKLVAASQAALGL

Structure (SMILES) | GI50 (K562) [µg/mL] | logP [2] | Kd (Albumin) [µM] | CC50 (HeLa) [µg/mL] | GI50 at 72 h [1] [µg/mL]
O=C1C(N2CCCCC2)=NN(c2ccc(Cl)cc2)CN1c1ccccc1Cl | > 50 | 5 | – | > 50 | > 50
CN(C)C1=NN(c2ccc(Cl)cc2)CN(c2ccccc2Cl)C1=O | 11 (≈ 30.3 µM) | 4.2 | 10.2 | 39.4 (≈ 108 µM) | 16.1 (≈ 44.3 µM)
O=C1C(N2CCCCC2)=NN(c2ccccc2)CN1c1ccccc1Cl | 42 (≈ 114 µM) | 4.6 | – | 26 (≈ 70.5 µM) | 24.7 (≈ 67 µM)
O=C1C(N2CCOCC2)=NN(c2ccc(Cl)cc2)CN1c1ccccc1Cl | > 50 | 4 | – | > 50 | 45.6 (≈ 113 µM)
O=C1C(N2CCOCC2)=NN(c2ccccc2)CN1c1ccccc1Cl | > 50 | 3.5 | – | > 50 | > 50
O=C1C(N2CCCC2)=NN(c2ccc(Cl)cc2)CN1c1ccccc1Cl | 8.6 (≈ 22.1 µM) | 4.6 | 2.77 | > 50 | 18.9 (≈ 48.6 µM)

Now those with a lower GI50 (K562), led by results:

GI50 (K562) [µg/mL] | logP [2] | Kd (Albumin) [µM] | Structure (SMILES) | CC50 (HeLa) [µg/mL] | GI50 at 72 h [1] [µg/mL]
5.8 (≈ 17.6 µM) | 3.6 | 7.96 | CN(C)C1=NN(c2ccccc2)CN(c2ccccc2Cl)C1=O | 39.5 (≈ 120 µM) | 34.5 (≈ 105 µM)
5.2 (≈ 14.7 µM) | 4 | 2.46 | O=C1C(N2CCCC2)=NN(c2ccccc2)CN1c1ccccc1Cl | 44.3 (≈ 125 µM) | 40.9 (≈ 115 µM)
1 (≈ 1.84 µM) | 0.71 | – | COc1cccc2c1C(=O)c1c(O)c3c(c(O)c1C2=O)C[C@@](O)(C(=O)CO)C[C@@H]3O[C@H]1C[C@H](N)[C@H](O)[C@H](C)O1 [DOXORUBICIN] | 2 (≈ 3.68 µM) | 0.1 (≈ 0.184 µM)
0.1 (≈ 0.203 µM) | – | – | Cc1ccc(NC(=O)c2ccc(CN3CCN(C)CC3)cc2)cc1Nc1nccc(-c2cccnc2)n1 [IMATINIB] | – | 10.9 (≈ 22.1 µM)
